# Data as given in ChEMBL document CHEMBL4177580, “New 5-HT1A, 5HT2A and 5HT2C receptor ligands containing a picolinic nucleus: Synthesis, in vitro and in vivo pharmacological evaluation” (Bioorg Med Chem, 2017).
# The source made the active and inactive calls.
# Legend:
# [1] = test system: Mus musculus; assay: Induction of hypothermia in Swiss albino mouse assessed as reduction in body temperature at 15 mg/kg, ip measured after 120 mins post dose; assay type: functional, organism-based
# Outline: (§1)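 Normothermic male Swiss mice; rectal thermistor readings over 180 min. Baseline is the mean of readings 60 and 30 min before dosing; readings at 30, 60, 90, 120 min post-injection; Δt = tf − ti. Test compounds i.p. (DMSO/methylcellulose); 8-OH-DPAT (5 mg/kg) and WAY 100635 (0.1 mg/kg) s.c. in water. Two-way ANOVA, Bonferroni.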
# [2] = test system: Mus musculus; assay: Toxicity in Swiss albino mouse assessed as reduction in spontaneous locomotor activity at 30 mg/kg, ip dosed 60 mins before test and measured after 6 mins; assay type: organism-based; details: in vivo, 0.1 h
# Outline: (§2)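 Spontaneous locomotion: mice dosed i.p. 60 min before being placed individually in an actometer for 30 min. Distance travelled read at 6 and 30 min. Cages cleaned with 70% ethanol between animals. One-way ANOVA with Dunnett's; mean ± SEM of one experiment.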
# [3] = target: T1, Adrenergic receptor alpha-1 (Rattus norvegicus, UniProt P15823+P23944+P43140); assay: Displacement of [3H]prazosin from adrenergic alpha1 receptor in rat cerebral cortex
# T1 sequence (P15823 whole entry): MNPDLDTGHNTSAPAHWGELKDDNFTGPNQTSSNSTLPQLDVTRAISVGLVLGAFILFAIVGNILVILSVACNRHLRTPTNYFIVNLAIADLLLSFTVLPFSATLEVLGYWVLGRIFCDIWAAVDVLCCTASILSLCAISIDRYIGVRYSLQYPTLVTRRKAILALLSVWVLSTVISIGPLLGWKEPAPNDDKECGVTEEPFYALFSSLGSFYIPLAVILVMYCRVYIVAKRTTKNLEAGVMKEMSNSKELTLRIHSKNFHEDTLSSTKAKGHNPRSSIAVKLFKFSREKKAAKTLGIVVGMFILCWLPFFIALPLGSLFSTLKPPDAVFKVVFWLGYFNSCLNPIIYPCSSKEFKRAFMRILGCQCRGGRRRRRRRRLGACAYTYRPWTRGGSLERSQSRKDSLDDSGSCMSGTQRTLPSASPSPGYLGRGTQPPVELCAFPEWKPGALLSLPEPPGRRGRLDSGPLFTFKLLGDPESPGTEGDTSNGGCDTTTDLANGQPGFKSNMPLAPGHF
# T1 sequence (P23944 whole entry): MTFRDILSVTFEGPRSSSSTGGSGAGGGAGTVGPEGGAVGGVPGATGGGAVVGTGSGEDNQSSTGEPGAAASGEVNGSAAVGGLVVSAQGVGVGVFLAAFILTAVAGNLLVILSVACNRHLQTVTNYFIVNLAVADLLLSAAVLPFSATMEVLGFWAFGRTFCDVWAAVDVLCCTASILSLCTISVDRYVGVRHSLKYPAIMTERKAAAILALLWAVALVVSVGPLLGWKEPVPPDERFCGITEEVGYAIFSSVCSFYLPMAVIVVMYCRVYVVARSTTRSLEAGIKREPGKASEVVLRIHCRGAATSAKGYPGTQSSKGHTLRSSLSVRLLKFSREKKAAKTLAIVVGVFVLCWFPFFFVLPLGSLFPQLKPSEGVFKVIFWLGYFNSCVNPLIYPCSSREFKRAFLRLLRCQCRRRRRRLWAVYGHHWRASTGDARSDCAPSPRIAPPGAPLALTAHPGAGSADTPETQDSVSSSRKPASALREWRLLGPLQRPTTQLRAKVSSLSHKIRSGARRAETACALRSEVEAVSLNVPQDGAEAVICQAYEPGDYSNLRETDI
# T1 sequence (P43140 whole entry): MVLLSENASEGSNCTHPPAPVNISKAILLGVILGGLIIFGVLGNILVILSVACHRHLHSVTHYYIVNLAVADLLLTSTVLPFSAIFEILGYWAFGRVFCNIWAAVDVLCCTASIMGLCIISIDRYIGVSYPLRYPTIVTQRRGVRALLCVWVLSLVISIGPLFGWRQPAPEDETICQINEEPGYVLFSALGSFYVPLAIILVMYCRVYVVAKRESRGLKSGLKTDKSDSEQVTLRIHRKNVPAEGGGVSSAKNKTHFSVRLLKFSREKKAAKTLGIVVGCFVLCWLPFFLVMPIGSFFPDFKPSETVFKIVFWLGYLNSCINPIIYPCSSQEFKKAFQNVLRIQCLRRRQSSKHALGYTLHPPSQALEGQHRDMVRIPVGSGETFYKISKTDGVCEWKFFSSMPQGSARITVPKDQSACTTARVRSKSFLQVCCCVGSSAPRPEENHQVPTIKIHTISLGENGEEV
# [4] = test system: Mus musculus; assay: Toxicity in Swiss albino mouse assessed as reduction in spontaneous locomotor activity at 60 mg/kg, ip dosed 60 mins before test and measured after 30 mins; assay type: organism-based; details: in vivo, 0.5 h; outline: as §2
# [5] = test system: Mus musculus; assay: Toxicity in Swiss albino mouse assessed as effect on motor coordination at 1.875 to 7.5 mg/kg, ip dosed 60 mins before test by Chimney test; assay type: organism-based; details: in vivo, 1 h, in the assay text read “3.75 to 60 mg/kg” for “1.875 to 7.5 mg/kg”
# Outline: (§3)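 Chimney test in male Swiss mice after i.p. dosing 60 min earlier: impairment defined as failure to climb backwards up a tube (3 cm inner diameter, 25 cm long) within 60 s. Animals pre-trained once daily for 3 days. One-way ANOVA with Dunnett's.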
# [6] = target: D(2) dopamine receptor (Homo sapiens, UniProt P14416); assay: Displacement of [3H]methyl-spiperone from human recombinant dopamine D2 receptor expressed in HEK293 cells; assay type: cell-based
# [7] = test system: Mus musculus; assay: Toxicity in Swiss albino mouse assessed as induction of impairment of motor coordination by measuring reduction in time spent on rota-rod at 30 mg/kg, ip dosed 60 mins before test by rotarod test; assay type: organism-based; details: in vivo, 1 h
# Outline: (§4)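 Rotarod in male Swiss mice, i.p. dosing 60 min pre-test: impairment is inability to stay 1 min on a rod turning at 18 rpm, after 3 days of daily training. Mean ± SEM of 2 independent experiments; one-way ANOVA with Dunnett's.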
# [8] = test system: Mus musculus; assay: Antidepressant-like activity in Swiss albino mouse assessed as reduction in immobility time at 1.875 mg/kg, ip dosed 1 hr before test by forced swimming test; assay type: functional, organism-based
# Outline: (§5)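 Male Swiss albino mice (18–24 g), compound i.p. in 0.1% DMSO/0.5% methylcellulose 1 h pre-test. Porsolt swim: cylinder 25 cm high, 10 cm diameter, 10 cm water at 23–25°C, 6 min session; immobility scored over last 4 min. Blind observer; one-way ANOVA with Dunnett's; mean ± SEM.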
# [9] = test system: Mus musculus; assay: Toxicity in Swiss albino mouse assessed as induction of impairment of motor coordination by measuring reduction in time spent on rota-rod at 60 mg/kg, ip dosed 60 mins before test by rotarod test; assay type: organism-based; details: in vivo, 1 h; outline: as §4
# [10] = test system: Mus musculus; assay: Anxiolytic-like activity in Swiss albino mouse assessed as increase in time spent in open arms at 1.875 to 7.5 mg/kg measured for 5 mins test period by elevated plus maze test; assay type: functional, organism-based
# [11] = test system: Mus musculus; assay: Toxicity in Swiss albino mouse assessed as reduction in spontaneous locomotor activity at 60 mg/kg, ip dosed 60 mins before test and measured after 6 mins; assay type: organism-based; details: in vivo, 0.1 h; outline: as §2
# [12] = test system: Mus musculus; assay: Toxicity in Swiss albino mouse assessed as reduction in spontaneous locomotor activity at 30 mg/kg, ip dosed 60 mins before test and measured after 30 mins; assay type: organism-based; details: in vivo, 0.5 h; outline: as §2
# [13] = test system: Mus musculus; assay: Toxicity in Swiss albino mouse assessed as reduction in spontaneous locomotor activity at 15 mg/kg, ip dosed 60 mins before test and measured after 30 mins; assay type: organism-based; details: in vivo, 0.5 h; outline: as §2
# [14] = test system: Mus musculus; assay: Toxicity in Swiss albino mouse assessed as reduction in spontaneous locomotor activity at 1.875 mg/kg, ip dosed 60 mins before test; assay type: organism-based; details: in vivo, 1 h; outline: as §2
# [15] = test system: Mus musculus; assay: Toxicity in Swiss albino mouse assessed as reduction in spontaneous locomotor activity at 15 mg/kg, ip dosed 60 mins before test; assay type: organism-based; details: in vivo, 1 h; outline: as §2
# [16] = target: T2, 5-hydroxytryptamine receptor 1A (Rattus norvegicus, UniProt P19327); assay: Displacement of [3H]-8-OH-DPAT from serotonin 5-HT1A receptor in Sprague-Dawley rat brain cortex homogenates incubated for 30 mins by liquid scintillation spectrometry
# T2 sequence (P19327 whole entry): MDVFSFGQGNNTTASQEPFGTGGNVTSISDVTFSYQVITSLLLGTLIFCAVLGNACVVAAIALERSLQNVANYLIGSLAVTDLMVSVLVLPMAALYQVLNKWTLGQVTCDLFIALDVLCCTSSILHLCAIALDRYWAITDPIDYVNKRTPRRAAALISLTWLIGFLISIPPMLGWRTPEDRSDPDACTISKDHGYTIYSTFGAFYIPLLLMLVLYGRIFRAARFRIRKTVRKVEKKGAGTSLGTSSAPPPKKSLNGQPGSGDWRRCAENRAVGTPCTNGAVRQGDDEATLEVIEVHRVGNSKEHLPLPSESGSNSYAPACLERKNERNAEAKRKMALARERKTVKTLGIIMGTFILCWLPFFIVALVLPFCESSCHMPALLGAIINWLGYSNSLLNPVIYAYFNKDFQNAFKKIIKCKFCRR
# [17] = test system: Mus musculus; assay: Induction of hypothermia in normothermic Swiss albino mouse assessed as reduction in body temperature at 30 mg/kg, ip measured after 120 mins post dose; assay type: functional, organism-based; outline: as §1
# [18] = test system: Mus musculus; assay: Antidepressant-like activity in Swiss albino mouse assessed as reduction in immobility time at 15 mg/kg, ip dosed 1 hr before test by forced swimming test; assay type: functional, organism-based
# Outline: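 Male Swiss albino mice (18-24 g). The reference drug was diluted in saline and given ip (10 ml/kg) 1 h before testing. Each mouse swam for 6 min in a cylinder (25 cm high, 10 cm diameter) holding 10 cm of water at 23-25°C. Immobility was timed over the last 4 min. Data are mean ± SEM, analysed by one-way ANOVA with Dunnett's test.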
# [19] = test system: Mus musculus; assay: Antidepressant-like activity in Swiss albino mouse assessed as reduction in immobility time at 7.5 mg/kg, ip dosed 1 hr before test by forced swimming test; assay type: functional, organism-based; outline: as §5
# [20] = test system: Mus musculus; assay: Toxicity in Swiss albino mouse assessed as reduction in spontaneous locomotor activity at 7.5 mg/kg, ip dosed 60 mins before test; assay type: organism-based; details: in vivo, 1 h; outline: as §2
# [21] = test system: Mus musculus; assay: Anxiolytic-like activity in Swiss albino mouse assessed as increase in time spent in open arms at 3.75 to 15 mg/kg measured for 5 mins test period by elevated plus maze test; assay type: functional, organism-based
# [22] = test system: Rattus norvegicus; assay: In-vivo 5-HT1A receptor agonist activity in Wistar rat assessed as induction of lower lip retraction by measuring lower lip retraction score at 1 mg/kg, ip dosed 15 mins before test co-treated with 0.3 mg/kg, ip WAY100635
# [23] = target: 5-hydroxytryptamine receptor 2A (Rattus norvegicus, UniProt P14842); assay: Displacement of [3H]ketanserin from serotonin 5-HT2A receptor in Sprague-Dawley rat brain cortex homogenates incubated for 15 mins by liquid scintillation spectrometry
# [24] = target: T3, 5-hydroxytryptamine receptor 2C (Rattus norvegicus, UniProt P08909); assay: Displacement of [3H]mesulergine from serotonin 5-HT2C receptor in Sprague-Dawley rat brain cortex homogenates incubated for 15 mins by liquid scintillation spectrometry
# T3 sequence (P08909 whole entry): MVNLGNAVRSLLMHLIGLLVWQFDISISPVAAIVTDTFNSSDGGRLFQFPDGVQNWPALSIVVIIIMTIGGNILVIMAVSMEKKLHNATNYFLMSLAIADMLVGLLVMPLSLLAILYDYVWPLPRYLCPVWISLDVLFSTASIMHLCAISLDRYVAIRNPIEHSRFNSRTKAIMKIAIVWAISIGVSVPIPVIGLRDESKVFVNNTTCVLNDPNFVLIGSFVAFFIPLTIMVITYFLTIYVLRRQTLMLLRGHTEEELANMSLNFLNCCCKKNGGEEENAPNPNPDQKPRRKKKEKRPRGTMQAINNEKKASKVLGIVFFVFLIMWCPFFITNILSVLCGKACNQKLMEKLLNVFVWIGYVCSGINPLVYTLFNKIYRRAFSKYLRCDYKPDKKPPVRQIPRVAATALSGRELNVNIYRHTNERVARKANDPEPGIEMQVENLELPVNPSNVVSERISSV
# [25] = test system: Rattus norvegicus; assay: In-vivo 5-HT1A receptor antagonist activity in Wistar rat assessed as reduction in 8-OH-DPAT-stimulated induction of lower lip retraction by measuring lower lip retraction score at 30 mg/kg, ip dosed 15 mins before test (reference value: 2.875 +/- 0.08183)
# [26] = test system: Mus musculus; assay: Inhibition of 8-OH-DPAT-induced hypothermia in Swiss albino mouse at 30 mg/kg, ip measured after 120 mins post dose co-treated with 8-OH-DPAT; assay type: functional, organism-based; outline: as §1
# [27] = test system: Rattus norvegicus; assay: In-vivo 5-HT1A receptor agonist activity in Wistar rat assessed as induction of lower lip retraction by measuring lower lip retraction score at 30 mg/kg, ip dosed 15 mins before test (reference value: 0.0 +/- 0.0)
# [28] = test system: Mus musculus; assay: Toxicity in Swiss albino mouse assessed as effect on motor coordination at 3.75 to 15 mg/kg, ip dosed 60 mins before test by Chimney test; assay type: organism-based; details: in vivo, 1 h; outline: as §3
# Sequence of D(2) dopamine receptor (P14416 whole entry): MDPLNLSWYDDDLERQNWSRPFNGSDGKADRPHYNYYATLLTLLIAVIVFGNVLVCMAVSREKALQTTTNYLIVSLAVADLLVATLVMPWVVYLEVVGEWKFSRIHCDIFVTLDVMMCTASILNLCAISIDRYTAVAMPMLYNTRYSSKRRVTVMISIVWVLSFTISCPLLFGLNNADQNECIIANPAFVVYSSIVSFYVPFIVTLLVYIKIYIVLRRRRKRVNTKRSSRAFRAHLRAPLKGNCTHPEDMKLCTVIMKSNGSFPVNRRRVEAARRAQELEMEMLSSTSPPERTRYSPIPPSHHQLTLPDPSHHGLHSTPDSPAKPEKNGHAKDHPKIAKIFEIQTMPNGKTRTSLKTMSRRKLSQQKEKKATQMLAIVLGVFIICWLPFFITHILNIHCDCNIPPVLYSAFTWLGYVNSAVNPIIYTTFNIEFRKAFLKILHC
# Sequence of 5-hydroxytryptamine receptor 2A (P14842 whole entry): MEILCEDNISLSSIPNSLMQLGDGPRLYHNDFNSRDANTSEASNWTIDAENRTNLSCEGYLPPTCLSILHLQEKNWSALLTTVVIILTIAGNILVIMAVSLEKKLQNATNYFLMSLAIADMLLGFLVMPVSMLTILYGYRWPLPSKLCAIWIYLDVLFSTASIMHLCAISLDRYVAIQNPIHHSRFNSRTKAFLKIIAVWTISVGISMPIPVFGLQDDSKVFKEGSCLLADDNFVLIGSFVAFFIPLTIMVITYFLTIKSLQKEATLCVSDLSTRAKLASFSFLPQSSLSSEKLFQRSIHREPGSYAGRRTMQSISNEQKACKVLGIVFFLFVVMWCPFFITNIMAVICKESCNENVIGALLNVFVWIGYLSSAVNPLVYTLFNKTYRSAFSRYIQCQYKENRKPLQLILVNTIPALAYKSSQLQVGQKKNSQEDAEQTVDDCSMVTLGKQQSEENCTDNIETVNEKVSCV
smiles,measurement,setting,value
O=C(NCCN1CCN(c2ccc(Cl)cc2)CC1)c1ccccn1,Activity,[1],Active
same,Activity,[2],Toxic
same,Ki,[3],76 nM
same,Activity,[4],Toxic
same,Activity,[5],Non-Toxic
same,Ki,[6],2300 nM
same,Activity,[7],Toxic
same,Activity,[8],Active
same,Activity,[9],Toxic
same,Activity,[10],Active
same,Activity,[11],Toxic
same,Activity,[12],Toxic
same,Activity,[13],Toxic
same,Activity,[14],Non-Toxic
O=C(NCCN1CCN(c2ncccn2)CC1)c1ccccn1,Activity,[15],Non-Toxic
same,Ki,[16],0.046 nM
same,Activity,[17],inactive
same,Activity,[18],Active
same,Activity,[19],Active
same,Activity,[20],Non-Toxic
same,Activity,[21],Active
same,Activity,[22],inactive
same,Ki,[23],> 10000 nM
same,Ki,[24],> 10000 nM
same,Activity_index,[25],2
same,inhibition,[26],Active
same,Activity_index,[27],2.714
same,Activity,[28],Non-Toxic
